Screens (PubChem BioAssay)
ABCG2 block: ABCG2 efflux pump inhibitors, primary screen, multiplex with ABCB1, IgMXP3 cells, flow cytometry; Broad substrate specificity ATP-binding cassette transporter ABCG2 (Homo sapiens), Q9UNQ0; JC-1 efflux; inhibition, % at 6.6 µM; 190,000 compounds, 0.1% hits; AID 1325, 2008;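 active = inhibition above 80%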;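 also: 0% = DMSO and 100% = nicardipine control wells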
Target sequence (Q9UNQ0 whole entry, looked up): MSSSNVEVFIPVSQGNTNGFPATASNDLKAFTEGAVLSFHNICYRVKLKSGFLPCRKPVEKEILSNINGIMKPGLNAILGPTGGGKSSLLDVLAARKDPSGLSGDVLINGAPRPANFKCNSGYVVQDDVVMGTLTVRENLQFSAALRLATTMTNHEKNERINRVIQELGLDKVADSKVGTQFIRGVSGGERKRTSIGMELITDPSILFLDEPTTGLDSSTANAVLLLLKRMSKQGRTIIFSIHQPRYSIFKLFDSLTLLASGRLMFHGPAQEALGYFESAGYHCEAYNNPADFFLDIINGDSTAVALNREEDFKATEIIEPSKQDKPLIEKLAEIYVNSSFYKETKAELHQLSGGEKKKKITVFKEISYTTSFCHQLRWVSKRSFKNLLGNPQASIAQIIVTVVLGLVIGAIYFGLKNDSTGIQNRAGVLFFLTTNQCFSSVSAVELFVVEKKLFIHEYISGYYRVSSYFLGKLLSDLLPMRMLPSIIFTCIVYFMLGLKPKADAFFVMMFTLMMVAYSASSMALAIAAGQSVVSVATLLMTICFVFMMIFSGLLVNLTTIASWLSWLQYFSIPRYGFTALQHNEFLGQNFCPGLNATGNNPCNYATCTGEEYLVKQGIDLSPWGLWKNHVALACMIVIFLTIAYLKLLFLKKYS
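Assay system – ABCG2 IgMXP3 and barcoded ABCB1 CCRF-Adr cell mix · Input – 3 million cells/mL in well · Reagent – JC-1 fluorescent substrate · Compound – single test compound dose, 6.6 µM final · Timing – 10 min exposure at 25 °C with rotation, no wash · Detection – flow cytometry of retained JC-1 fluorescence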
RAM network inh: inhibitors of the yeast RAM network, primary screen, dse1pr::URA3 reporter, 5-FOA selection. 190,000 compounds, 1.8% hits. S. cerevisiae dse1pr::URA3 reporter, 5-FOA growth OD615, 2 d; analog-sensitive cbk1-as2 kinase mutant strain. inhibition, % at 50 µM;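 active = inhibition above a set limit, 3 SD over mean compound inhibition, cut at about 8.4% in these data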;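 also: 0% = DMSO-only wells with no growth and 100% = 10 µM 1-NA-PP1 full growth; inhibition rescues growth on 5-FOA so higher OD means more RAM inhibition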
ABCB1 block: ABCB1 efflux pump inhibitors, primary screen, cell-based, multiplex, flow cytometry, ABCG2 counter-screen; ATP-dependent translocase ABCB1 (Homo sapiens), P08183; CCRF-Adr cells, JC-1 efflux; inhibition, % at 6.6 µM; 190,000 compounds, 0.067% hits; in the data active = inhibition above about 40%;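 also: 0% = vehicle and 100% = reference inhibitor; higher value means more JC-1 retained so stronger ABCB1 efflux block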
Arbovirus anti: antivirals against arbovirus infection, primary screen, cell-based, full library, 10K replicate subset; arbovirus infection cell-based antiviral screen; inhibition, % at 10 µM; 200,000 compounds, 0.37% hits; AID 1251, 2008; in the data active = inhibition above about 30%
* marks the source's active call; other numbers are inactive results. Shown are actives, neighbours in structure and some others; about 2.3% of the full set was active somewhere.

`CC(=O)N(c1ccc2oc(=O)sc2c1)S(=O)(=O)c1ccccc1` gave ABCG2 block 21.5, RAM network inh 0.7, ABCB1 block 1.2 and Arbovirus anti -9.2.
For COc1ccc(NC(=O)CSc2cc(C)ccc2C)cn1 the results were ABCG2 block 1.9, RAM network inh 0.3, ABCB1 block 0.3 and Arbovirus anti -6.2.
Screening COc1ccc(C(=O)NCC(=O)NCCc2c[nH]c3ccccc23)cc1OC returned ABCG2 block 6.8, RAM network inh 0.9, ABCB1 block 0.6 and Arbovirus anti -4.2.
`Cc1ccc2nc(N3C(=O)C(O)=C(C(=O)c4ccc(C)o4)C3c3cccc(O)c3)sc2c1` (stereo not drawn) gave ABCG2 block -1.9, RAM network inh 3.9, ABCB1 block -0.9 and Arbovirus anti 76.4*.
For COc1cccc(C(=O)Nc2ccc(S(=O)(=O)Nc3cc(C)nc(C)n3)cc2)c1 the results were ABCG2 block 0.7, RAM network inh 0.5, ABCB1 block -0.2 and Arbovirus anti -6.0.
COc1ccc(Cl)cc1NC(=O)CSc1nncn1-c1cccnc1 was read as ABCG2 block 20.8, RAM network inh 0.2, ABCB1 block 0.2 and Arbovirus anti -0.5.
`COc1ccc(C(=O)NNC(=O)CSc2nnc(COc3ccccc3OC)n2C)cc1` gave ABCG2 block 1.3, RAM network inh 3.5, ABCB1 block 0.4 and Arbovirus anti 0.1.
O=C(CCN1C(=O)c2ccccc2C1=O)Nc1ccc(-c2nc3ccccc3s2)cc1 was read as ABCG2 block 1.0, RAM network inh 8.9*, ABCB1 block 0.1 and Arbovirus anti -4.3.
Screening O=c1[nH]c(=O)n(C(c2ccccc2)c2ccccc2)cc1Br returned ABCG2 block 5.5, RAM network inh 3.1, ABCB1 block 0.4 and Arbovirus anti 31.5*.
For CC(=O)c1cccc(NC(=O)N[C@@H](CC(C)C)C(=O)O)c1 the results were ABCG2 block 3.9, RAM network inh 0.7, ABCB1 block 0.7 and Arbovirus anti 4.5.
C/C(CC(=O)Nc1cc(C)ccn1)=N\NC(=O)C(=O)NC(C)C was read as ABCG2 block -0.9, RAM network inh 1.0, ABCB1 block -0.6 and Arbovirus anti -5.3.
Screening CC(C)(C)[C@H]1C=C(C(=O)Nc2ccccc2)O[C@@H](OCc2ccc(CO)cc2)C1 returned ABCG2 block 12.8, RAM network inh 10.0*, ABCB1 block 1.4 and Arbovirus anti -11.2.
`CC(C)(C)[C@@H]1C=C(C(=O)NCc2ccccc2)O[C@H](OCc2ccc(CO)cc2)C1` gave ABCG2 block 4.9, RAM network inh 3.7, ABCB1 block 0.6 and Arbovirus anti 4.5.
CCOC(=O)CSc1nnc(CCCCCN2C(=O)c3cccc4cccc(c34)C2=O)o1 was read as ABCG2 block 25.7, RAM network inh 10.8*, ABCB1 block 2.1 and Arbovirus anti 0.4.
`Cc1ccc(SCCNC(=O)/C=C/c2cccc([N+](=O)[O-])c2)cc1` gave ABCG2 block 15.3, RAM network inh 9.7*, ABCB1 block 0.3 and Arbovirus anti -11.7.
O=C(c1ccccc1)N1CCC(c2nc(-c3ccc(S(=O)(=O)N4CCOCC4)cc3)no2)CC1 was read as ABCG2 block 2.5, RAM network inh -0.2, ABCB1 block 0.8 and Arbovirus anti 0.5.
CCc1ccc(-c2csc(NC(=O)C3CCCO3)c2C(=O)OC(C)C)cc1 (stereo not drawn) was read as ABCG2 block 1.4, RAM network inh 10.1*, ABCB1 block 0.1 and Arbovirus anti -15.6.
O=C(O)c1cccc(NC(=S)NC(=O)c2ccc(-c3ccc(Cl)cc3)o2)c1 was read as ABCG2 block -1.9, RAM network inh 3.8, ABCB1 block -0.5 and Arbovirus anti 35.4*.
`c1ccc(OCc2nc3c4c(ncn3n2)-c2ccccc2CC42CCCC2)cc1` gave ABCG2 block 5.4, RAM network inh 8.4*, ABCB1 block 1.1 and Arbovirus anti -5.9.
For CCOc1cc(S(=O)(=O)NCCc2cccc(C)c2)c(OCC)cc1-n1cnnn1 the results were ABCG2 block 3.0, RAM network inh 8.8*, ABCB1 block 0.9 and Arbovirus anti -0.4.
Cc1occc1C(=O)Nc1ccc(Br)cc1F was read as ABCG2 block 3.0, RAM network inh 2.4, ABCB1 block 0.3 and Arbovirus anti -4.3.
`Cc1ccc(NC(=O)c2c(O)c3ccccc3n(C)c2=O)nc1` gave ABCG2 block 0.1, RAM network inh 0.4, ABCB1 block 0.1 and Arbovirus anti 33.1*.
For Fc1ccc2nc(Nc3nc4cc5c(cc4s3)OCO5)sc2c1 the results were ABCG2 block -2.1, RAM network inh 9.2*, ABCB1 block -0.6 and Arbovirus anti -5.0.
For COc1ccc(-n2c(SCC(=O)NC3CCCCC3)nc3ccsc3c2=O)cc1 the results were ABCG2 block 10.2, RAM network inh 9.1*, ABCB1 block 1.8 and Arbovirus anti 6.7.
`COc1cc2c(cc1NC(=O)c1cccc(Br)c1)CCCC2` gave ABCG2 block 0.8, RAM network inh 9.3*, ABCB1 block 0.2 and Arbovirus anti 5.3.
CC(C)Oc1ccccc1/C=N/Nc1ccccc1[N+](=O)[O-] was read as ABCG2 block 20.6, RAM network inh 8.5*, ABCB1 block 2.3 and Arbovirus anti 7.4.
For COc1ccc(C2NC(=O)c3sc4nc(C)c(C(C)=O)c(-c5ccc(Cl)cc5)c4c3N2)cc1 (stereo not drawn) the results were ABCG2 block 4.7, RAM network inh 10.4*, ABCB1 block 1.7 and Arbovirus anti 3.1.
`Cc1c(N/C=C(\Cl)C(=O)C(F)(F)F)c(=O)n(-c2ccccc2)n1C` gave ABCG2 block 0.5, RAM network inh 2.0, ABCB1 block -0.6 and Arbovirus anti 8.3.
Cc1cc(C)c2c(n1)sc1c(=O)[nH]c(SCc3ccccc3)nc12 was read as ABCG2 block 2.2, RAM network inh 2.9, ABCB1 block -0.2 and Arbovirus anti -2.2.
For CC1(c2ccc([N+](=O)[O-])cc2)CC(C)(C)N(C(=O)c2ccccc2)c2ccccc21 (stereo not drawn) the results were ABCG2 block 0.6, RAM network inh 1.4, ABCB1 block 1.5 and Arbovirus anti 33.6*.
For O=C(CCCn1c(=S)[nH]c2cc3c(cc2c1=O)OCO3)N1CCN(C2CCCCC2)CC1 the results were ABCG2 block 3.9, RAM network inh 0.6, ABCB1 block 0.9 and Arbovirus anti 1.6.
`OCCOCCn1c2ccccc2c2ccccc21` gave ABCG2 block 3.0, RAM network inh -0.3, ABCB1 block 0.6 and Arbovirus anti -2.3.
For CCOC(=O)Cc1c(Sc2ccccc2)c2cc(C)ccc2n1C the results were ABCG2 block 3.9, RAM network inh 2.1, ABCB1 block 0.4 and Arbovirus anti 26.2.
For O=C(OCc1ccc(F)cc1)c1ccc2c(c1)-c1ccccc1C2=O the results were ABCG2 block 2.1, RAM network inh 10.5*, ABCB1 block 0.4 and Arbovirus anti 0.9.
For COc1ccc(CN(CCC(c2ccc(F)cc2)C2CCOC(C)(C)C2)C(=O)c2ccco2)cc1 (stereo not drawn) the results were ABCG2 block 15.0, RAM network inh 9.8*, ABCB1 block 23.9 and Arbovirus anti -42.7.
